Read-outs that look alike come from different tables or passages of the source.
Experiments:
[1] = system: cGMP; conditions: cited from earlier work
[2] = system: patients with mild-to-moderate schizophrenia; assay: Safety and tolerability; format: in vivo, human
How it was run: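 Patients were randomized 1:1:1:1 to oral test compound (25, 50 or 100 mg) or placebo once daily for 14 days, double-blind. Assessments were AEs, vital signs, 12-lead ECG, clinical laboratory tests, physical examination, CGI-I, PANSS, C-SSRS, Snellen visual acuity and Ishihara colour vision. End-of-treatment visit came 7–14 days after the last dose. All dosed patients were included, and results were summarized descriptively.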

[3] = healthy male volunteers, single oral dose; cited from earlier work
[4] = system: memory performance; conditions: cited from earlier work
[5] = system: rat hippocampal slices; conditions: application to rat hippocampal slices; cited from earlier work
[6] = format: in vivo, human
How it was run: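 Randomized, double-blind, placebo-controlled study in DSM-IV schizophrenia patients (18–55 y, clinically stable, on one antipsychotic). Plasma AUC0−∞, Cmax and tmax taken on day 1, and AUCtau,ss, Cmax,ss and tmax,ss at steady state (day 14). Dose proportionality was fitted by log-log linear regression.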

[7] = system: cGMP; conditions: healthy male volunteers, single oral dose; cited from earlier work
[8] = system: healthy male volunteers; conditions: cited from earlier work
[9] = system: patients with mild-to-moderate probable Alzheimer's disease; conditions: cited from earlier work
[10] = steady state vs single dose, 25 to 100 mg
[11] = phase II placebo-controlled study

O=c1[nH]c(Cc2ccccn2)nc2c1cnn2C1CCOCC1 [BI 409306]
cGMP in rat cerebrospinal fluid (CSF) and prefrontal cortex [1]: dose-dependent increase | mean change from baseline in total PANSS score ([2]; 25 mg qd, day 7): −0.1 | mean change from baseline in total PANSS score ([2]; 25 mg qd, day 13): 2.3 | mild suicidal ideation after treatment initiation (C-SSRS score = 1), patients ([2]; 50 mg qd): one patient | mean change from baseline in total PANSS score ([2]; 50 mg qd, day 7): −0.2 | mean change from baseline in total PANSS score ([2]; 50 mg qd, day 13): 0.0 | mean change from baseline in total PANSS score ([2]; 100 mg qd, day 7): −1.4 | mean change from baseline in total PANSS score ([2]; 100 mg qd, day 13): −3.6 | effect on mean pupil diameter relative to placebo ([2]; 25, 50, 100 mg qd): negligible effect | CGI-I, overall disease status ([2]; 25, 50, 100 mg qd 14 days): no change or minimal improvement | changes in laboratory parameters, vital signs, or ECGs ([2]; 25, 50, 100 mg qd 14 days): No clinically relevant or dose-related changes | deaths, serious AEs, discontinuation due to AEs ([2]; 25, 50, 100 mg qd 14 days): no deaths, serious AEs or discontinuation due to AEs | intensity of AEs ([2]; 25, 50, 100 mg qd 14 days): mild | tolerability ([2]; 25, 50, 100 mg qd 14 days): well tolerated | color discrimination (Ishihara plates) ([2]; all treatment groups): normal at maximum time points in all the patients | maximum concentration in CSF as % of the maximum plasma concentration [3]: 28.31% | memory performance [4]: improved memory performance | effect on long-term potentiation (LTP) [5]: significant enhancement of long-term potentiation | dose proportionality of exposure ([6]; 25- to 100-mg dose range): dose-proportional from 50 to 100 mg | gCV% of exposure (inter-individual variability) ([6]; CYP2C19 µM predicted phenotype): 154% | gCV% of exposure (inter-individual variability) ([6]; CYP2C19 EM predicted phenotype): 152% | gCV% of exposure (inter-individual variability) ([6]; CYP2C19 IM predicted phenotype): 48.4% | exposure by CYP2C19 predicted phenotype ([6]; IM, EM, UM patients): highest in patients with the CYP2C19 IM predicted phenotype, followed by EM and UM patients | half-life ([6]; human, plasma, oral): 1.1 to 1.85 h | gCV of AUC0−∞ (inter-individual variability), range over dose groups ([6]; single dose): 98.4% to 108% | gCV of C max (inter-individual variability), range over dose groups ([6]; single dose): 73.3% to 106% | time to reach C max ([6]; single dose, across 25, 50, 100 mg): 30 to 45 min | gCV of AUCtau,ss (inter-individual variability), range over dose groups ([6]; steady state): 86.8% to 112% | gCV of C max,ss (inter-individual variability), range over dose groups ([6]; steady state): 74.4% to 90.9% | accumulation ratio AUC, range over dose groups [6, 10]: 0.758–1.13 | accumulation ratio C max, range over dose groups [6, 10]: 0.768–1.40 | cGMP in the CSF [7]: dose- and concentration-dependent increase | frequency of eye disorders ([8]; healthy male Chinese and Japanese subjects receiving BI 409306): 29.8% | time to resolution of visual AEs / eye disorders ([8]; healthy male volunteers): 1 to 2 h

C[C@@H]1CN(Cc2ncccn2)C[C@H]1c1nc2c(cnn2C2CCOCC2)c(=O)[nH]1 [PF-04447943]
efficacy vs placebo in cognition, behavior, clinician-rated global change ([9]; 12-week treatment): not more effective than placebo | estimated median exposure relative to the IC50 [9, 11]: remained above the IC50 for the entire dosing duration | maximal concentrations relative to the IC50 [9, 11]: approximately five times the IC50

Source: publication PMC5990500 (Neurology and Therapy, 2017)
